For 6 molecules, IC50 results are on record in ChEMBL document CHEMBL1148755, “Structural analogues of smoothened intracellular loops as potent inhibitors of Hedgehog pathway and cancer cell growth” (J Med Chem, 2007).

Peptide text beside a SMILES is read from it. * marks the point of attachment. Palmitoyl = CCCCCCCCCCCCCCCC(=O)*

The experiment has as its system SK-MEL-2. Description: Growth inhibition of SK-Mel2 melanoma cells after 48 hrs by MTT assay. The class given is functional, cell-based, Homo sapiens. To be noted: Homo sapiens, SK-MEL-2, 48 h. In a few lines: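 Cells seeded at 200-400 per well in DMEM with 10% FBS and left to attach for 24 h. The next day, inhibitor in medium at 2× was added in an equal volume, and cells were incubated 48 h in a CO2 incubator. Reference plates were read at time of addition for T0 density. MTT staining was read as absorbance at 544 nm and compared with untreated control cells.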
Background: Tetrazolium assays rely on reduction of a dye to a coloured formazan, in cell work by metabolically active cells.
On to `CCCCCCCCCCCCCCCC(=O)N[C@@H](CC(C)C)C(=O)N[C@@H](Cc1ccccc1)C(=O)N[C@@H](CO)C(=O)N[C@H](C(=O)N[C@@H](CCCCN)C(=O)N[C@@H](CO)C(=O)N[C@@H](CC(N)=O)C(=O)N[C@@H](Cc1c[nH]cn1)C(=O)N1CCC[C@H]1C(=O)NCC(=O)N[C@@H](CC(C)C)C(=O)N[C@@H](CC(C)C)C(=O)N[C@@H](CO)C(=O)N[C@@H](CCC(=O)O)C(=O)N[C@@H](CCCCN)C(=O)N[C@@H](C)C(=O)N[C@@H](C)C(=O)N[C@@H](CO)C(=O)N[C@@H](CCCCN)C(=O)N[C@H](C(=O)N[C@@H](CC(N)=O)C(=O)N[C@@H](CCC(=O)O)C(=O)N[C@H](C(=O)N[C@@H](CCSC)C(=O)N[C@@H](CC(C)C)C(=O)N[C@@H](CCCNC(=N)N)C(=O)O)[C@@H](C)O)[C@@H](C)CC)[C@@H](C)CC` (Palmitoyl-LFSIKSNHPGLLSEKAASKINETMLR-OH), for which the IC50 stood at 1500 nM.

Consider `CCCCCCCCCCCCCCCC(=O)N[C@@H](CC(C)C)C(=O)N[C@H](C(=O)N[C@@H](Cc1ccc(O)cc1)C(=O)N[C@@H](C)C(=O)N[C@@H](Cc1c[nH]c2ccccc12)C(=O)N[C@@H](Cc1cnc[nH]1)C(=O)N[C@H](C(=O)N[C@@H](CO)C(=O)N[C@@H](Cc1ccccc1)C(=O)N[C@@H](CCCCN)C(=O)O)[C@@H](C)O)[C@@H](C)O` (Palmitoyl-LTYAWHTSFK-OH), for which 60 nM corresponded to half-maximal inhibition (IC50). Then `CCCCCCCCCCCCCCCC(=O)N[C@@H](CC(C)C)C(=O)N[C@H](C(=O)N[C@@H](Cc1ccc(O)cc1)C(=O)N[C@@H](C)C(=O)N[C@@H](Cc1c[nH]c2ccccc12)C(=O)N[C@@H](Cc1cnc[nH]1)C(=O)N[C@H](C(=O)N[C@@H](CO)C(=O)N[C@@H](Cc1ccccc1)C(=O)N[C@@H](CCCCN)C(=O)N[C@@H](C)C(=O)O)[C@@H](C)O)[C@@H](C)O` (Palmitoyl-LTYAWHTSFKA-OH), with 90 nM; and `CCCCCCCCCCCCCCCC(=O)N[C@@H](CC(C)C)C(=O)N[C@H](C(=O)N[C@@H](Cc1ccc(O)cc1)C(=O)N[C@@H](C)C(=O)N[C@@H](Cc1c[nH]c2ccccc12)C(=O)N[C@@H](Cc1cnc[nH]1)C(=O)N[C@H](C(=O)N[C@@H](CO)C(=O)N[C@@H](Cc1ccccc1)C(=O)N[C@@H](CCCCN)C(=O)N[C@@H](C)C(=O)N[C@@H](CC(C)C)C(=O)O)[C@@H](C)O)[C@@H](C)O` (Palmitoyl-LTYAWHTSFKAL-OH), with 80 nM.

As for `CCCCCCCCCCCCCCCC(=O)N[C@@H](CC(C)C)C(=O)N[C@H](C(=O)N[C@@H](Cc1ccc(O)cc1)C(=O)N[C@@H](C)C(=O)N[C@@H](Cc1c[nH]c2ccccc12)C(=O)N[C@@H](Cc1cnc[nH]1)C(=O)N[C@H](C(=O)N[C@@H](CO)C(=O)N[C@@H](Cc1ccccc1)C(=O)N[C@@H](CCCCN)C(=O)N[C@@H](C)C(=O)N[C@@H](CC(C)C)C(=O)NCC(=O)N[C@H](C(=O)N[C@H](C(=O)N[C@@H](Cc1ccc(O)cc1)C(=O)N[C@@H](CCC(N)=O)C(=O)N1CCC[C@H]1C(=O)O)[C@@H](C)O)[C@@H](C)O)[C@@H](C)O)[C@@H](C)O` (Palmitoyl-LTYAWHTSFKALGTTYQP-OH), the IC50 was 300 nM. Molecule `CCCCCCCCCCCCCCCC(=O)N[C@@H](CC(C)C)C(=O)N[C@H](C(=O)N[C@@H](Cc1ccc(O)cc1)C(=O)N[C@@H](C)C(=O)N[C@@H](Cc1c[nH]c2ccccc12)C(=O)N[C@@H](Cc1cnc[nH]1)C(=O)N[C@H](C(=O)N[C@@H](CO)C(=O)N[C@@H](Cc1ccccc1)C(=O)N[C@@H](CCCCN)C(=O)N[C@@H](C)C(=O)N[C@@H](CC(C)C)C(=O)NCC(=O)N[C@H](C(=O)N[C@H](C(=O)N[C@@H](Cc1ccc(O)cc1)C(=O)N[C@@H](CCC(N)=O)C(=O)N1CCC[C@H]1C(=O)N[C@@H](CC(C)C)C(=O)N[C@@H](CO)C(=O)NCC(=O)O)[C@@H](C)O)[C@@H](C)O)[C@@H](C)O)[C@@H](C)O` (Palmitoyl-LTYAWHTSFKALGTTYQPLSG-OH) registered an IC50 of 1400 nM.

As a reminder, the IC50 is the concentration at which inhibition is half-maximal. High values mean weaker potency, low ones greater potency.
